hERG protect: shields human hERG channel from block by proarrhythmic agents; Q12809; CHO-hERG, FluxOR thallium flux, dofetilide IC70 present; activation (rescue from dofetilide block), less the hit threshold, % at 10 µM; 310,000 tested, 0.51% active; AID 1511;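 active = activation above the mean of controls blocked by dofetilide plus 5 SD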;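 also: thallium influx through hERG after potassium depolarization seen as dye fluorescence rise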
KCNQ1 act: potentiates or activates the human KCNQ1 potassium channel; CHO-K1 KCNQ1, thallium flux FluxOR fluorescence; active compounds read high; AID 2648; B-score at 10 µM; 310,000 tested, 0.35% active;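 active = fluorescence ratio B-score, a plate-corrected score, at least three library SD, with initial intensity B-score within 5 SD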
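Assay system: CHO-K1 cells stably expressing KCNQ1. Medium: assay buffer for compound exposure, DMSO matched across wells. Timing: 37 °C overnight plating, 90-min dark dye load, 20-min compound pretreatment. Signal: kinetic FluxOR fluorescence, 10 s baseline plus 110 s post-stimulus.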
KCNQ1 inh: human KCNQ1 channel inhibition; CHO-K1 KCNQ1, FluxOR thallium flux fluorescence; active compounds read high; B-score at 10 µM; AID 2642; P51787; 310,000 tested, 1.3% active;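 active = compounds whose thallium flux B-score, printed positive for inhibition, exceeds three library SD while starting fluorescence stays within three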;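 also: channel opened by potassium depolarization with thallium stimulus after 20 min compound exposure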
KCC2 mod: modulates chloride dependent transport by human KCC2. Q9H2X9. KCC2 cells, thallium flux FluoZin-2 fluorescence. B-score of Tl+ flux slope (higher = more flux/activation; lower = inhibition) at 10 µM. 190,000 tested, 2.2% active. AID 1456;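 active = thallium flux slope and its plate-corrected score both differing from the plate sample mean at a set confidence after two filtering rounds, in either direction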;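 also: slope of fluorescence scaled to starting intensity during 10 to 20 s after thallium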
KCNK3 block: human KCNK3 channel inhibition, primary screen | O14649 | CHO-KCNK3 thallium flux, FluxOR fluorescence; active compounds read low | B-score at 10 µM | 340,000 tested, 0.84% active;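 active = B-score under library mean minus 4 SD, starting fluorescence ratio at most library mean plus 5 SD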;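 also: more negative B-score means stronger inhibition of thallium flux through KCNK3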
KCNK9 block: human KCNK9 channel inhibition; Q9NPC2; HEK293 KCNK9, FluxOR thallium flux fluorescence; active compounds read low; 310,000 tested, 1.2% active; B-score at 10 µM; AID 488922;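 active = ratio B-score over 3 SD below the library mean, with starting fluorescence within 5 SD of its mean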;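 also: negative B-score means less thallium flux so channel inhibition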
The depositor's hits bear a star; i = inactive; . = not tested or not shown. An excerpt weighted towards active compounds, which were near 4.1% of everything screened.

SMILES	hERG protect	KCNQ1 act	KCNQ1 inh	KCC2 mod	KCNK3 block	KCNK9 block
Cc1ccc(C(=O)N/N=C(/CC(=O)c2cccs2)C(F)(F)F)cc1	16.4*	13*	i	63.5*	i	i
Cc1ccc(C)c(NC(=S)NNC(=O)c2csc3c2CCCC3)c1	-4.8	11*	i	78.6*	i	i
Cc1ccc(N2C(=O)N(CC(=O)Nc3cccc([N+](=O)[O-])c3C)C(=O)C2C)cc1 (centres undefined)	-8.9	i	i	.	i	i
NNC(=O)CSc1cccc2cccnc12	-6.0	i	i	0	i	i
COc1ccccc1NC(=O)N1CCN(c2ccc3nnc(-c4ccc(F)cc4)n3n2)CC1	-12.0	i	i	-2.49	i	i
O=C(Nc1ccccc1-c1nnc(SCc2ccc(Cl)cc2)o1)c1ccccc1	-9.9	i	i	.	i	i
O=C1CCCc2oc3ccc(O)cc3c21	-0.8	i	i	0.47	i	i
COc1cccc(CNC(=O)Cc2ccc(Br)cc2)c1	-3.0	i	i	-1.16	i	i
CCn1c(COc2cccc3ccccc23)nnc1SCC(=O)OC1CCCCC1	-32.4	i	10*	.	i	i
C=CCOC(=O)C1=C(C)NC(=O)NC1c1ccc(OC(=O)c2ccco2)c(OC)c1 (centres undefined)	-9.9	i	i	-3.27*	i	i
COc1ccc(OC)c(C(=O)c2coc3cc(Br)c(O)c(Br)c23)c1	-7.1	i	i	.	i	-7.56*
Cc1ccc(NC(=O)c2ccccc2OCC(=O)Nc2ccccc2F)cc1S(=O)(=O)N(C)C	.	.	.	.	-9.61*	.
O=C(NC(=S)Nc1ccc(CN2CCCCC2)cc1)c1cccc(OCc2ccccc2)c1	-43.2	i	8*	1.34	i	i
Cc1nc2ccccc2c2oc(C(=O)Nc3ccc(C(C)C)cc3)cc12	-8.2	i	9*	1	i	i
COc1ccc([N+](=O)[O-])cc1C1NN=C(c2ccccc2O)S1 (centres undefined)	-9.9	i	i	-0.135	i	i
Cc1ccc(C)c(OCC(=O)Nc2nc3ccc([N+](=O)[O-])cc3s2)c1C	-18.1	i	6*	-0.812	i	i
Cc1cnc(C(=O)Nc2ccc(C)c(S(=O)(=O)N3CCCCC3)c2)cn1	.	.	.	.	i	.
CCCOc1ccc(OC(=O)c2ccc(Br)o2)cc1	15.5*	i	i	-0.0203	i	i
Cc1ccc(S(=O)(=O)N(Cc2ccc(F)cc2)Cc2ccco2)cc1	-5.6	i	6*	-2.84	i	i
COc1ccc(OC)c(C2C3CN(C(C)C)CC=C3C(C#N)=C(N)C2(C#N)C#N)c1 (centres undefined)	-12.5	i	6*	.	i	i
CN(C(=O)c1ccc(NC(=O)Cc2ccc(NC(=O)C3CCN(C(=O)CCc4ccccc4)CC3)cc2)cc1)C1CC1	.	.	.	.	i	.
COc1ccccc1C1=NOC(C(=O)N2CCN(C(=O)c3ccco3)CC2)C1 (centres undefined)	-4.2	i	i	.	i	i
CCCN1CC=C2C(C#N)=C(N)C(C#N)(C#N)C(c3cccc(OC)c3OC)C2C1 (centres undefined)	-17.8	i	8*	i	i	i
O=C(Nc1ccc(Nc2ccccc2)cc1)c1ccccc1F	-3.1	i	i	.	i	i
CCNC(=O)c1ccc(C2SCC(=O)N2CCc2ccccc2)cc1 (centres undefined)	-2.9	i	i	0.246	i	i
SMILES	hERG protect	KCNQ1 act	KCNQ1 inh	KCC2 mod	KCNK3 block	KCNK9 block
CCCCn1c(NS(=O)(=O)c2ccccc2)c(S(=O)(=O)c2ccc(C)cc2)c2nc3ccccc3nc21	-0.8	i	i	-7.11*	i	i
CCOCCCNC(=O)/C(C#N)=C/c1ccc(-c2ccc(S(=O)(=O)N3CCOCC3)cc2)o1	-8.7	i	i	-0.0653	i	i
Cc1ccc(N(CC(=O)NCc2ccc(F)cc2)C(=O)c2snc(C(N)=O)c2N)cc1C	-3.3	i	i	.	i	i
COc1ccccc1N(C)S(=O)(=O)c1ccc(C(=O)OCC(=O)Nc2ccc(C(N)=O)cc2)cc1	.	.	.	.	i	.
CN1CCN(c2nc(-c3cccs3)cc(C(F)(F)F)n2)CC1	-0.2	10*	i	.	i	i
Cc1ccc(S(=O)(=O)n2c(CN3CCCC(C)C3)nc3ccccc32)cc1 (centres undefined)	-1.2	i	i	0.0806	i	-7.46*
COc1ccc(CNS(=O)(=O)c2ccc(F)c(C(=O)Nc3ccc(OC)cc3)c2)cc1	4.8*	i	i	1	i	i
S=C(NNc1ccnc2cc(Cl)ccc12)Nc1ccccc1Cl	-15.6	i	8*	0.236	i	i
CCCCCCc1cc2cc(C(N)=O)c(=N)oc2cc1O	-58.9	i	29*	i	.	i
CCCCc1c(O)nc(SCC(=O)N2CCCCC2)n(-c2ccccc2C)c1=O	9.8*	i	i	-0.358	i	i
CCc1nnc(NC(=O)c2cccnc2)s1	-7.6	i	i	1.63	i	i
CCOC(=O)c1ccccc1NC(=O)Cn1c(-c2nonc2N)nc2ccccc21	-17.3	i	i	-0.96	i	-7.57*
Fc1cnc(N2CCOCC2)nc1N1CCc2ccccc21	-2.8	i	i	-3.26*	i	i
Cc1nc2c(Br)c(C)nn2c2c1CCC2	-10.1	i	i	1.01	i	i
O=P(CCCCCCCCCP(=O)(c1ccccc1)c1ccccc1)(c1ccccc1)c1ccccc1	-29.8	i	i	-2.99*	i	-7.22*
CCN(CC)c1nc2ccccc2[nH]1	-8.6	i	i	-0.141	i	i
Cc1c(Nc2scc(-c3ccccc3)[n+]2-c2ccccc2)c(=O)n(-c2ccccc2)n1C	-21.4	i	i	-0.183	i	i
Fc1cccc(C2NN=C(c3ccccc3)S2)c1 (centres undefined)	10.5*	i	i	26.1*	i	i
CC1CC(C)C[N+](=C2C=C(N3CCCC3)CC(C)(C)C2)C1 (centres undefined)	-17.1	i	8*	1.67	i	i
c1coc(CNc2c3c(nc4ncnn24)CCC3)c1	-3.7	i	i	0.0211	i	i
Cc1sc2ncnc(SCc3ccc(C(=O)O)cc3)c2c1C	-4.6	i	i	1.37	i	i
CCCCOC(=O)c1ccc(NC(=S)NC(=O)c2c(Cl)cnn2C)cc1	14.9*	8*	i	27.6*	i	i
